Data on four compounds can be found in ChEMBL document CHEMBL1221194, “Forward chemical genetic approach identifies new role for GAPDH in insulin signaling” (Nat Chem Biol, 2007).

The source made the active and inactive calls. The calls are words filed in the database; no cut-off is given here.

The subject of assay [1] is Caenorhabditis elegans. Nature of the assay: inhibition of GAPDH in Caenorhabditis elegans e1370 daf-2 mutant assessed as inhibition of dauer formation relative to control. A digest of the protocol: (§1)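 C. elegans daf-2 (e1370) kept in M9 buffer with 2% E. coli OP50 culture and compound ([…]), 4 d at 25 °C. Young adult-size animals counted in solution.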

For assay [2], the target named is Glyceraldehyde-3-phosphate dehydrogenase (Mus musculus) (UniProt P16858). Nature of the assay: Inhibition of GAPDH in mouse 3T3-L1 cells assessed as 2-NBD-glucose uptake after 15 mins. The class given is cell-based. A digest of the protocol:
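3T3-L1 preadipocytes grown overnight in DMEM with 10% heat-inactivated newborn calf serum, washed and held in PBS 5 min. Compound applied with 2-NBD-glucose ([…]) for 15 min at 37 °C. Cells washed, lysed in 0.1 M potassium phosphate pH 10 with 1% Triton X-100, DMSO added. Fluorescence read at ex 466/em 540 nm.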

In assay [3] the target is Glyceraldehyde-3-phosphate dehydrogenase (Oryctolagus cuniculus, UniProt P46406). Nature of the assay: Inhibition of rabbit GAPDH glycolytic activity. The method in brief:
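Enzyme source was purified GAPDH from rabbit muscle, assayed in vitro for its glycolytic enzymatic activity. IC50 was reported as the half-maximal inhibitory concentration.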

Assay [4] addresses Glyceraldehyde-3-phosphate dehydrogenase (Oryctolagus cuniculus) (UniProt P46406). Briefly: Induction of rabbit GAPDH tetramer segregation into monomers at 10 uM after 30 mins by SDS-PAGE. A digest of the protocol:
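Purified rabbit muscle GAPDH was incubated with compound at 0.4, 2 or 10 µM for 30 min at 4 °C. Samples were then chemically cross-linked, resolved by SDS-PAGE and silver-stained. Tetramer and monomer bands were compared.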

Assay [5] concerns the target Glyceraldehyde-3-phosphate dehydrogenase (Mus musculus) (UniProt P16858). Nature of the assay: Induction of GAPDH tetramer segregation into monomers in mouse 3T3L1 lysate at […] after 3 hrs by immunoprecipitation method.
A short description of assay [6]: Activation of PI3K assessed as tyrosine phosphorylation of p85 subunit.
Assay [7] addresses Glyceraldehyde-3-phosphate dehydrogenase (Mus musculus) (UniProt P16858). Briefly: Inhibition of GAPDH in mouse 3T3L1 lysate assessed as inhibition of conversion of Ptdlns(3, 4, 5)P3 to PIP2 by fluorescent phosphoinositide TLC. The method in brief: (§2)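 3T3-L1 preadipocyte lysate (5 µl) in 50 mM ammonium carbonate pH 8.0 with 2 mM DTT. Compound present, reaction started with C6-NBD6-PtdIns(3,4,5)P3 or PtdIns(4,5)P2, run 2 h at 25 °C. Products resolved by TLC on oxalate-treated silica. Hydrolyzed spot quantified as fraction of total fluorescence; s.d. from two independent experiments.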

In assay [8] the test system is 3T3-L1. Nature of the assay: Inhibition of conversion of Ptdlns(3, 4, 5)P3 to PIP2 in GAPDH depleted mouse 3T3L1 lysate by fluorescent phosphoinositide TLC. Format: functional. A digest of the protocol: (§3)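 3T3-L1 lysate immunodepleted of GAPDH, run in 25 µl ammonium carbonate/DTT buffer pH 8.0 with fluorescent PtdIns(3,4,5)P3 or PtdIns(4,5)P2 substrate. Run with or without exogenous GAPDH ([…]), compound tested in the presence of GAPDH, 2 h at 25 °C. Sampled every 20 min and resolved by TLC. Hydrolyzed/total spot fluorescence; two independent experiments.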

Assay [9] deals with Glyceraldehyde-3-phosphate dehydrogenase (Mus musculus) (UniProt P16858). Briefly: Inhibition of GAPDH in mouse 3T3L1 lysate assessed as inhibition of conversion of Ptdlns(4, 5)P2 to PIP by fluorescent phosphoinositide TLC. The method in brief:
as §2

Assay [10] deals with 3T3-L1. Nature of the assay: Inhibition of conversion of Ptdlns(4, 5)P2 to PIP in GAPDH depleted mouse 3T3L1 lysate by fluorescent phosphoinositide TLC. The class given is functional. The method in brief: as §3
In assay [11] the target is Glyceraldehyde-3-phosphate dehydrogenase (Mus musculus) (UniProt P16858). Briefly: Inhibition of GAPDH in mouse 3T3L1 […] assessed as increase in Ptdlns(4, 5)P2 level by immunofluorescence method. The method in brief:
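Whole 3T3-L1 cells given compound in PBS for 1 min, DMSO as control, then fixed in 4% formaldehyde. Stained with antibody to PtdIns(4,5)P2 and imaged by fluorescence microscopy (ex 488/em 510 nm). Intensity normalized to DMSO control; s.d. from 15 images over three independent experiments.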

Assay [12] deals with Glyceraldehyde-3-phosphate dehydrogenase (Homo sapiens, UniProt P04406). Nature of the assay: Inhibition of GAPDH. The method in brief:
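Purified rabbit muscle GAPDH was tested in vitro for its glycolytic enzymatic activity. The read-out was the half-maximal inhibitory concentration.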

Assay [13] concerns the target Glyceraldehyde-3-phosphate dehydrogenase (Oryctolagus cuniculus) (UniProt P46406). Nature of the assay: Inhibition of rabbit GAPDH glycolytic activity at > 50 uM.
Assay [14] deals with Caenorhabditis elegans. Nature of the assay: inhibition of GAPDH in Caenorhabditis elegans e1370 daf-2 mutant assessed as inhibition of dauer formation. The method in brief:
as §1

Sequence of Glyceraldehyde-3-phosphate dehydrogenase (Mus musculus) (P16858 whole entry): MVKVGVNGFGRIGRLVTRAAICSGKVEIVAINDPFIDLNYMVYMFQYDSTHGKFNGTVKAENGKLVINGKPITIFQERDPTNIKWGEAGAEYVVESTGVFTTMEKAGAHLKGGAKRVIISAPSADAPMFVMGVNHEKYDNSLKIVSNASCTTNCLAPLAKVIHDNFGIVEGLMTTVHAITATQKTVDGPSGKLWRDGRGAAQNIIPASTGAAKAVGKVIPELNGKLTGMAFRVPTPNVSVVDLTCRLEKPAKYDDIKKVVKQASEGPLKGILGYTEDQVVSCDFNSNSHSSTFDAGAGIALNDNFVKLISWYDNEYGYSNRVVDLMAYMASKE
Sequence of Glyceraldehyde-3-phosphate dehydrogenase (Oryctolagus cuniculus) (P46406 whole entry, looked up): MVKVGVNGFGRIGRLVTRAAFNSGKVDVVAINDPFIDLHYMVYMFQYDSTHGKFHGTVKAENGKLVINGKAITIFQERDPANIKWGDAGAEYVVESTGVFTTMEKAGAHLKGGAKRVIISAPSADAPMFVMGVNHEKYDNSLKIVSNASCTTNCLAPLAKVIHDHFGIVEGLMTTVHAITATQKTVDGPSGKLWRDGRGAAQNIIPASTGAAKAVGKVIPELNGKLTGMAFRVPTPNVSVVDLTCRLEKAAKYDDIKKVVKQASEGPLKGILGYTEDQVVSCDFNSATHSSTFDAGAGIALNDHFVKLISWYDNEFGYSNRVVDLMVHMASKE
Sequence of Glyceraldehyde-3-phosphate dehydrogenase (Homo sapiens, UniProt P04406) (P04406 whole entry): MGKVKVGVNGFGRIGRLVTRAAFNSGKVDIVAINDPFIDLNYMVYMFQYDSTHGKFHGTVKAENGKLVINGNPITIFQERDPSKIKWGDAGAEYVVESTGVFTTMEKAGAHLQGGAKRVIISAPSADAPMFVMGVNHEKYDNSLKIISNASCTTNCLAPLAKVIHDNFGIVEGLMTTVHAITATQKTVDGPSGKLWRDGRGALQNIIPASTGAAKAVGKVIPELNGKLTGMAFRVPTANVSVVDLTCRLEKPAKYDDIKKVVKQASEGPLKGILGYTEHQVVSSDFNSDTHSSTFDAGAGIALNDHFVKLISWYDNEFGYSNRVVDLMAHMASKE
Sequence of Glyceraldehyde-3-phosphate dehydrogenase (Oryctolagus cuniculus, UniProt P46406) (P46406 whole entry): as the sequence (P46406 whole entry, looked up) above

One may read the inhibition as the percentage by which the read-out fell short of the control. A word on the IC50: it is the midpoint of a concentration-inhibition curve. On to `O=C(NCCOCCOCCNc1nc(NCCc2ccc(O)c(O)c2)nc(Nc2ccccc2)n1)c1ccccc1`, for which the inhibition in the assay with Caenorhabditis elegans [1] was 18%; in assay [2] it was “Dose-dependent effect”. The same compound had an IC50 in [3] of 15 µM. In addition, the result in assay [4] and in [5] was Active. For the same compound, in assay [6], the outcome was inactive. Further, the inhibition result (in assay [7]; in the assay on 3T3-L1 [8]; in assay [9]; in assay [11]) was “Active” in each case. In the assay with 3T3-L1 [10], the inhibition result was “inactive”.
Consider `C#CCN(C)[C@H](C)Cc1ccccc1`, for which the outcome in assay [4] was inactive.
Regarding `NCCc1cc(O)c(O)cc1O` [OXIDOPAMINE], the inhibition entry in assay [2] is “inactive”. The same compound yielded a half-inhibitory concentration (IC50) in [12] of 8 µM. In assay [4], the result was inactive.
For `CCCCNc1nc(NCCOCCOCCNC(=O)c2ccccc2)nc(NCc2ccccn2)n1`, the inhibition result (in assay [2]; in [13]; in [7]; in the assay on 3T3-L1 [8]; in [11]; in the assay on Caenorhabditis elegans [14]) was “inactive” each time. In addition, the outcome in assay [4] was inactive.
